Measurements as given in ChEMBL document CHEMBL1781977, “Design and synthesis of 3,5-diarylisoxazole derivatives as novel class of anti-hyperglycemic and lipid lowering agents” (Bioorg Med Chem, 2009).
Calls of active or inactive are those of the source. No cut-off for these calls is given here.

How the values were obtained:
[1] = target: T1, Tyrosine-protein phosphatase non-receptor type 1 (Homo sapiens) (UniProt P18031); assay: Inhibition of protein tyrosine phosphatase-1B at 10 uM incubated for 10 mins using pNPP substrate by modified Goldstein method; set-up: Activity: scale not given: the % may be the effect or the level left
T1 sequence (whole entry): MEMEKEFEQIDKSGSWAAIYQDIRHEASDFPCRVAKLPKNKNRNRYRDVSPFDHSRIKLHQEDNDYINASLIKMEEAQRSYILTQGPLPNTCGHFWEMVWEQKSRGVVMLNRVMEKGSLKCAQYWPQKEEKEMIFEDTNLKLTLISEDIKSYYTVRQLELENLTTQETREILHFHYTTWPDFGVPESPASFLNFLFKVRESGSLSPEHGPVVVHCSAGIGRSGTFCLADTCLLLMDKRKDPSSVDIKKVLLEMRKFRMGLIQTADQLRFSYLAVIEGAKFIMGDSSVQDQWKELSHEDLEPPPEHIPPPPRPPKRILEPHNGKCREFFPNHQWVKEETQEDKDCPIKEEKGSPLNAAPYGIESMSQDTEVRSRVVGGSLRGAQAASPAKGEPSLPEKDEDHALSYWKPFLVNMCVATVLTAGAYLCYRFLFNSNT
Method in brief: (§1)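 PTP-1B: compound preincubated 10 min with enzyme, with or without 0.01% Triton X-100. Then 10 mM pNPP in 50 mM HEPES pH 7.0 with 1 mM DTT and 2 mM EDTA, 30 min at 37 °C. Stopped with 0.1 N NaOH; absorbance read at 410 nm. p-Nitrophenolate calculated using ε 1.78 × 10⁴ M⁻¹cm⁻¹. Sodium orthovanadate used as reference.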

[2] = target: T2, Tyrosine-protein phosphatase non-receptor type 1 (Homo sapiens, UniProt P18031); assay: Inhibition of protein tyrosine phosphatase-1B at 10 uM incubated for 10 mins using pNPP substrate in absence of Triton X-100 by modified Goldstein method; method in brief: as §1
T2 sequence (P18031 whole entry): T1 sequence (whole entry)

[3] = target: T2, Tyrosine-protein phosphatase non-receptor type 1; assay: Inhibition of protein tyrosine phosphatase-1B at 10 uM incubated for 10 mins using pNPP substrate in presence of 0.01% Triton X-100 by modified Goldstein method; method in brief: as §1
[4] = system: Rattus norvegicus; assay: Antihyperglycemic activity in Charles Foster/Wistar albino rat assessed as reduction in blood glucose level at 100 mg/kg, po administered 30 mins before sucrose challenge; assay type: functional
Method in brief: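 Male Charles Foster/Wistar rats, 160 ± 20 g, fasted 16 h; animals with glucose 60–80 mg/dl used, 5–6 per group. Given 100 mg/kg orally as suspension in 1.0% gum acacia (controls vehicle alone). Sucrose 10.0 g/kg orally 30 min later. Glucometer readings at 30, 60, 90, 120 min. Percent activity derived from AUC of treated versus control groups.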

[5] = system: Rattus norvegicus; assay: Antihyperglycemic activity against sucrose challenged streptozotocin-induced diabetic Sprague-Dawley albino rat assessed as reduction in blood glucose level at 100 mg/kg, po administered 30 mins before sucrose challenge measured after 5 hrs; assay type: functional
Method in brief: (§2)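 Male Sprague Dawley rats, 160 ± 20 g, fasted overnight, given streptozotocin 60 mg/kg ip in 100 mM citrate pH 4.5. Rats with glucose 144–270 mg/dl at 48 h count as diabetic, 5–6 per group. Dosed 100 mg/kg orally in 1.0% gum acacia. Sucrose 2.5 g/kg given 30 min later. Glucose read at 30–300 min and 24 h. Non-responders excluded.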

[6] = system: Rattus norvegicus; assay: Antihyperglycemic activity against sucrose challenged streptozotocin-induced diabetic Sprague-Dawley albino rat assessed as reduction in blood glucose level at 100 mg/kg, po administered 30 mins before sucrose challenge measured after 24 hrs; assay type: functional; method in brief: as §2
[7] = species on record: Mus musculus; assay: Antihyperglycemic activity in C57BL/Ks db/db mouse assessed as reduction in blood glucose level measured after 3 days relative to control; assay type: functional
[8] = system: Mus musculus; assay: Antihyperglycemic activity in C57BL/Ks db/db mouse assessed as reduction in blood glucose level at 100 mg/kg, po measured 10 days post dose by postprandial glucose tolerance test; assay type: functional; conditions: 240 h, in the assay text read “oral glucose tolerance test” for “postprandial glucose tolerance test”
Method in brief: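 db/db mice (C57BL/KsBom, 12–18 weeks, 40–50 g) given 100 mg/kg orally, vehicle 1.0% gum acacia. Day 10 OGTT after overnight fast: glucose at −30 min and drug given, then glucose at 0 min. Glucose 3 g/kg given, with readings at 30, 60, 90 and 120 min.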

[9] = system: Mus musculus; assay: Antidyslipidemic activity in C57BL/Ks db/db mouse assessed as plasma HDL-cholesterol level at 100 mg/kg, po; assay type: functional
Method in brief: (§3)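 db/db mice (C57BL/KsBom, 12–18 weeks, 5 male and 5 female) dosed orally at 100 mg/kg in 1.0% gum acacia. Blood collected on day 8 for serum lipids. Mean ± SD, n = 5, against vehicle-treated db/db controls; Dunnett's test.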

[10] = system: Mus musculus; assay: Antidyslipidemic activity in C57BL/Ks db/db mouse assessed as reduction in plasma triglyceride level at 100 mg/kg, po; assay type: functional; method in brief: as §3
[11] = system: Mus musculus; assay: Antidyslipidemic activity in C57BL/Ks db/db mouse assessed as reduction in plasma cholesterol level at 100 mg/kg, po; assay type: functional; method in brief: as §3
[12] = target: Dipeptidyl peptidase 4 (Homo sapiens) (UniProt P27487); assay: Inhibition of DPP4 assessed as rate of substrate cleavage using Gly-Pro-AMC substrate by spectrofluorometry
Method in brief: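 DPP-IV activity read by fluorescence at 37 °C, excitation 355 nm and emission 460 nm. Initial rate calculated over the first 15 min as increase in fluorescence intensity.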

[13] = system: Rattus norvegicus; assay: Antihyperglycemic activity against sucrose challenged streptozotocin-induced diabetic Sprague-Dawley albino rat assessed as reduction in blood glucose level at 15 mg/kg, po administered 30 mins before sucrose challenge; assay type: functional
Method in brief: (§4)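 Streptozotocin-diabetic Sprague Dawley rats: streptozotocin 60 mg/kg ip in citrate pH 4.5; rats at 144–270 mg/dl after 48 h used. Oral doses of 7.5–100 mg/kg in 1.0% gum acacia, then sucrose 2.5 g/kg. Glucose measured at 30, 60, 90, 120, 180, 240, 300 and 1440 min. ED50 taken from dose response. Mean ± SD, n = 5; Dunnett's test.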

[14] = system: Rattus norvegicus; assay: Antihyperglycemic activity against sucrose challenged streptozotocin-induced diabetic Sprague-Dawley albino rat assessed as reduction in blood glucose level at 50 mg/kg, po administered 30 mins before sucrose challenge; assay type: functional; method in brief: as §4
[15] = system: Mus musculus; assay: Antihyperglycemic activity in C57BL/Ks db/db mouse assessed as reduction in blood glucose level at 100 mg/kg, po measured 6 days post dose by postprandial glucose tolerance test; assay type: functional; conditions: 144 h
Method in brief: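 C57BL/KsBom-db mice, 12–18 weeks, 40–50 g, 5 male and 5 female, at 23 °C with 12/12 h light cycle. Treated orally at 100 mg/kg, vehicle 1.0% gum acacia. Day 6 postprandial test: glucose at −0.5 h and 0 h, then at 1, 2, 3, 4 and 6 h after dosing.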

[16] = system: Rattus norvegicus; assay: Antihyperglycemic activity against sucrose challenged streptozotocin-induced diabetic Sprague-Dawley albino rat assessed as reduction in blood glucose level at 25 mg/kg, po administered 30 mins before sucrose challenge; assay type: functional; method in brief: as §4
[17] = system: Rattus norvegicus; assay: Antihyperglycemic activity against sucrose challenged streptozotocin-induced diabetic Sprague-Dawley albino rat assessed as reduction in blood glucose level administered orally 30 mins before sucrose challenge; assay type: functional; conditions: po; method in brief: as §4
[18] = system: Rattus norvegicus; assay: Antihyperglycemic activity against sucrose challenged streptozotocin-induced diabetic Sprague-Dawley albino rat assessed as reduction in blood glucose level at 7.5 mg/kg, po administered 30 mins before sucrose challenge; assay type: functional; method in brief: as §4
[19] = system: Rattus norvegicus; assay: Antihyperglycemic activity against sucrose challenged streptozotocin-induced diabetic Sprague-Dawley albino rat assessed as reduction in blood glucose level at 100 mg/kg, po administered 30 mins before sucrose challenge; assay type: functional; method in brief: as §2

Sequence of Dipeptidyl peptidase 4 (Homo sapiens) (P27487 whole entry, looked up): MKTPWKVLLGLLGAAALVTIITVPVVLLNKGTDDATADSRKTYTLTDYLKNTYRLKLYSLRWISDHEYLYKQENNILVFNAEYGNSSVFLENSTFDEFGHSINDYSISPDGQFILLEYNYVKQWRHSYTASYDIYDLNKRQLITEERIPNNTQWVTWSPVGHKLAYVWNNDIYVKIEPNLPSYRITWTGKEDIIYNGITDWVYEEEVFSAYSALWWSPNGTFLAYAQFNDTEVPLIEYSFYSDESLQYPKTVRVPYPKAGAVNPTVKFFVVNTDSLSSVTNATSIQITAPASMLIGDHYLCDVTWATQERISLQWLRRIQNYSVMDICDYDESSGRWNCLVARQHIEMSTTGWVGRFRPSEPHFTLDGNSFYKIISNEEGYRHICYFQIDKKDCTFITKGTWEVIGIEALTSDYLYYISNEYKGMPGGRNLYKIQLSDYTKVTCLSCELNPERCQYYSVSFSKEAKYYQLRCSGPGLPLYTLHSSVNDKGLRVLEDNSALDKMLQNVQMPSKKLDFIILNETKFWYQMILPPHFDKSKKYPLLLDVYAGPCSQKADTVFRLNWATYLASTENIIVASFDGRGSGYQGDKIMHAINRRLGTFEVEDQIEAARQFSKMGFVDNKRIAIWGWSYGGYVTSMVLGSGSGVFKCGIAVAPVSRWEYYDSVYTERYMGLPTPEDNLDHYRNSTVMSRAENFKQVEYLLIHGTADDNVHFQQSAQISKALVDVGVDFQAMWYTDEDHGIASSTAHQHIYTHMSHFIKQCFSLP

Structure (SMILES) | inhibition [1] [%] | IC50 [2] [µM] | IC50 [3] [µM] | inhibition in vivo at 100 mg/kg [4] [%] | inhibition in vivo at 100 mg/kg [5] [%] | inhibition in vivo at 100 mg/kg [6] [%] | also measured
CCOC(=O)COc1cc(OC)ccc1-c1cc(-c2ccccc2)no1 | 79.3 | 5.25 | 5.35 | 10.4 | – | – | –
CCCCN(C)CCCOc1cc(OC)ccc1-c1cc(-c2ccccc2)no1 | 14.4 | 37.3 | 37.5 | 15 | 12.6 | 14.2 | –
Cc1ccc(S(=O)(=O)NC(=O)NN2CC3CCCC3C2)cc1 (stereo unspecified) [GLICLAZIDE] | – | – | – | 44.8 | 27.7 | – | inhibition (INH) [7]: 17.4%
COc1ccc(-c2cc(-c3ccccc3)no2)c(OCCN(C(C)C)C(C)C)c1 | 89.4 | 5.5 | 5.44 | 21.7 | 11.4 | 9.7 | inhibition [12]: inactive
CN(C)C(=N)NC(=N)N [METFORMIN] | – | – | – | 12.9 | – | 20.2 | inhibition (INH) [7]: 11.2%
COc1ccc(-c2cc(-c3ccccc3)no2)c(OCC(=O)O)c1 | – | 9.1 | 9.3 | 11.7 | – | – | Activity [1]: 75.2%

More lines, main results first:

inhibition [1] [%] | IC50 [2] [µM] | IC50 [3] [µM] | Structure (SMILES) | inhibition in vivo at 100 mg/kg [4] [%] | inhibition in vivo at 100 mg/kg [5] [%] | inhibition in vivo at 100 mg/kg [6] [%] | also measured
22.3 | 25.3 | 25.3 | COc1ccc(-c2cc(-c3ccccc3)no2)c(OCCCN(C)C)c1 | 11.8 | – | – | –
94.7 | 2.97 | 2.9 | CCN(CC)CCOc1cc(OC)ccc1-c1cc(-c2ccccc2)no1 | 29.9 | 26.9 | 25.7 | inhibition in vivo at 100 mg/kg [8]: 21.5%; Activity [9]: 3.9%; inhibition (INH) [7]: 21%; inhibition in vivo at 100 mg/kg [10]: -12%; inhibition in vivo at 100 mg/kg [11]: -14.5%; inhibition [12]: inactive; inhibition in vivo at 15 mg/kg [13]: 15.5%; inhibition in vivo at 50 mg/kg [14]: 21.7%; inhibition in vivo at 100 mg/kg [15]: 22.6%; inhibition in vivo at 25 mg/kg [16]: 19.5%; ED50 [17]: 45.3 mg/kg; inhibition in vivo at 7.5 mg/kg [18]: 10.3%; inhibition in vivo at 100 mg/kg [19]: 25.4%
33.5 | 24.2 | 24.3 | COc1ccc(-c2cc(-c3ccccc3)no2)c(OCCN(C)C)c1 | 16.8 | 15.3 | 15.9 | –
21.8 | 28 | 28.2 | CCN(CC)CCCOc1cc(OC)ccc1-c1cc(-c2ccccc2)no1 | 14.3 | 7.8 | 9.2 | –
21.8 | 27.5 | 27.6 | COc1ccc(-c2cc(-c3ccccc3)no2)c(O)c1 | 9.8 | – | – | –
